From ChEMBL document CHEMBL4130411, “Arylthiazole antibiotics targeting intracellular methicillin-resistant Staphylococcus aureus (MRSA) that interfere with bacterial cell wall synthesis” (Eur J Med Chem, 2017)
Values after ≈ are worked out from the molar mass of the structure shown. Active and inactive are the calls of the source. No cut-off for these calls is given here.

Key:
[1] = tested on: Staphylococcus aureus; test: Bactericidal activity against methicillin-resistant Staphylococcus aureus NRS123 (USA400) incubated for 20 hrs followed by replating on tryptic soy agar plates and further incubated for 18 hrs by broth microdilution assay; assay type: functional
[2] = tested on: Staphylococcus aureus; test: Bactericidal activity against vancomycin-resistant Staphylococcus aureus isolate 10 incubated for 20 hrs followed by replating on tryptic soy agar plates and further incubated for 18 hrs by broth microdilution assay; assay type: functional
How it was run: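 From MIC wells without visible growth, an aliquot was spotted onto Tryptic soy agar and incubated at 37 °C for at least 18 h; MBC = lowest concentration inhibiting 99.9% of bacterial growth.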

[3] = tested on: Staphylococcus aureus; test: Bactericidal activity against vancomycin-resistant Staphylococcus aureus isolate 4 incubated for 20 hrs followed by replating on tryptic soy agar plates and further incubated for 18 hrs by broth microdilution assay; assay type: functional
[4] = tested on: Staphylococcus aureus; test: Bactericidal activity against methicillin-resistant Staphylococcus aureus USA200 NRS383 incubated for 20 hrs followed by replating on tryptic soy agar plates and further incubated for 18 hrs by broth microdilution assay; assay type: functional
[5] = tested on: Staphylococcus aureus; test: Bactericidal activity against methicillin-resistant Staphylococcus aureus USA300 NRS384 incubated for 20 hrs followed by replating on tryptic soy agar plates and further incubated for 18 hrs by broth microdilution assay; assay type: functional
[6] = tested on: Staphylococcus aureus; test: Bactericidal activity against methicillin-resistant Staphylococcus aureus USA100 NRS382 incubated for 20 hrs followed by replating on tryptic soy agar plates and further incubated for 18 hrs by broth microdilution assay; assay type: functional
[7] = tested on: Staphylococcus aureus; test: Bactericidal activity against Staphylococcus aureus RN4220 NRS107 incubated for 20 hrs followed by replating on tryptic soy agar plates and further incubated for 18 hrs by broth microdilution assay; assay type: functional
[8] = tested on: Staphylococcus aureus; test: Antibacterial activity against vancomycin-resistant Staphylococcus aureus isolate 10 after 20 hrs by broth microdilution assay; assay type: functional; conditions: isolate 10, 20 h
[9] = tested on: Staphylococcus aureus; test: Antibacterial activity against methicillin-resistant Staphylococcus aureus USA300 NRS384 after 20 hrs by broth microdilution assay; assay type: functional; conditions: USA300 NRS384, 20 h
[10] = tested on: Staphylococcus aureus; test: Antibacterial activity against methicillin-resistant Staphylococcus aureus NRS123 (USA400) after 20 hrs by broth microdilution assay; assay type: functional
[11] = tested on: Staphylococcus aureus; test: Antibacterial activity against methicillin-resistant Staphylococcus aureus USA100 NRS382 after 20 hrs by broth microdilution assay; assay type: functional; conditions: USA100 NRS382, 20 h
[12] = tested on: Staphylococcus aureus; test: Antibacterial activity against methicillin-resistant Staphylococcus aureus USA200 NRS383 after 20 hrs by broth microdilution assay; assay type: functional; conditions: USA200 NRS383, 20 h
[13] = Intrinsic clearance in human liver microsomes in presence of NADPH by LC-MS/MS analysis; assay type: ADME, microsome; conditions: read-out: CLH
How it was run: (§1)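 Human liver microsomal protein was incubated in duplicate at 37 °C in 100 mM potassium phosphate, 2 mM NADPH, 3 mM MgCl2, pH 7.4. Samples were taken at 0, 10, 20, 40 and 60 min and stopped with ice-cold methanol containing an internal standard. Half-life was derived from depletion. CLint = ln(2)/(T1/2 × microsomal protein concentration).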

[14] = Half life in human liver microsomes in presence of NADPH by LC-MS/MS analysis; assay type: ADME, microsome; conditions: liver microsomes; how it was run: as §1
[15] = Half life in human liver microsomes in absence of NADPH by LC-MS/MS analysis; assay type: ADME, microsome
How it was run: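 Human liver microsomes were incubated in duplicate at 37 °C in 100 mM potassium phosphate with 3 mM MgCl2, pH 7.4, without NADPH to detect NADPH-free degradation. Aliquots were taken at 0, 10, 20, 40 and 60 min and quenched in ice-cold methanol containing an internal standard, then held at least 10 min at -20 °C before water was added. Half-life was taken from compound depletion.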

[16] = tested on: Bacillus subtilis; test: Inhibition of cell wall biosynthesis in Bacillus subtilis assessed as induction of formation of misshapen cells at 1.875 ug/ml incubated for 2 hrs by FM-4-64 staining based assay; assay type: functional, organism-based
How it was run: (§2)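 B. subtilis grown in LB at 37 °C to OD600 ~0.2, then treated with or without the osmotic stabiliser MSM for 2 h; stained with FM 4-64 (1 µg/mL, membranes), DAPI (1 µg/mL, DNA) and SYTOX Green (1 µg/mL, lysis); imaged by deconvolution fluorescence microscopy.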

[17] = tested on: Bacillus subtilis; test: Inhibition of cell wall biosynthesis in Bacillus subtilis assessed as induction of large bulges formation at 1.875 ug/ml incubated for 2 hrs by FM-4-64 staining based assay; assay type: functional, organism-based; how it was run: as §2
[18] = tested on: Staphylococcus aureus; test: Antibacterial activity against vancomycin-resistant Staphylococcus aureus isolate 4 after 20 hrs by broth microdilution assay; assay type: functional; conditions: isolate 4, 20 h
[19] = tested on: Staphylococcus aureus; test: Antibacterial activity against Staphylococcus aureus RN4220 NRS107 after 20 hrs by broth microdilution assay; assay type: functional; conditions: RN4220 NRS107, 20 h

Row | SMILES | MBC [1] | MBC [2] | MBC [3] | MBC [4] | MBC [5] | MBC [6] | MBC [7] | MIC [8] | MIC [9] | MIC [10] | MIC [11] | MIC [12] | microsomal CLint [13] | half-life [14] | t1/2 [15] | inhibition [16] | inhibition [17] | MIC [18] | MIC [19]
1 | CC(=O)NC[C@H]1CN(c2ccc(N3CCOCC3)c(F)c2)C(=O)O1 [LINEZOLID] | 32 µg/mL (≈ 94.9 µM) | 16 µg/mL (≈ 47.4 µM) | 8 µg/mL (≈ 23.7 µM) | 32 µg/mL (≈ 94.9 µM) | 16 µg/mL (≈ 47.4 µM) | 16 µg/mL (≈ 47.4 µM) | 32 µg/mL (≈ 94.9 µM) | – | – | – | – | – | – | – | – | – | – | – | –
2 | CCCCc1ccc(-c2nc(C)c(-c3cnc(N)s3)s2)cc1 | > 64 µg/mL | > 64 µg/mL | – | – | > 64 µg/mL | – | – | > 64 µg/mL | > 64 µg/mL | > 64 µg/mL | – | – | – | – | – | – | – | – | –
3 | Cc1nc(-c2ccc3ccccc3c2)sc1-c1cnc(-c2cccnc2)s1 | > 64 µg/mL | 16 µg/mL (≈ 41.5 µM) | – | > 64 µg/mL | 64 µg/mL (≈ 166 µM) | > 64 µg/mL | – | 16 µg/mL (≈ 41.5 µM) | 16 µg/mL (≈ 41.5 µM) | 16 µg/mL (≈ 41.5 µM) | 8 µg/mL (≈ 20.8 µM) | 8 µg/mL (≈ 20.8 µM) | – | – | – | – | – | – | –
4 | CCCCc1ccc(-c2nc(C)c(/C(C)=N/NC(=N)N)s2)cc1 | – | – | – | – | – | – | – | – | – | – | – | – | 80.3 µL/min/mg | 28.8 min | > 240 min | – | – | – | –
5 | Cc1nc(-c2ccc3ccccc3c2)sc1-c1cnc(N)s1 | > 64 µg/mL | > 64 µg/mL | – | – | > 64 µg/mL | – | – | > 64 µg/mL | > 64 µg/mL | > 64 µg/mL | – | – | – | – | – | – | – | – | –
6 | Cc1onc(-c2ccccc2)c1C(=O)N[C@@H]1C(=O)N2[C@@H]1SC(C)(C)[C@@H]2C(=O)O | – | – | – | – | – | – | – | – | – | – | – | – | – | – | – | Active | Active | – | –
7 | CCCCc1ccc(-c2nc(C)c(-c3cnc(-c4cccnc4)s3)s2)cc1 | 16 µg/mL (≈ 40.9 µM) | > 64 µg/mL | > 64 µg/mL | – | 16 µg/mL (≈ 40.9 µM) | – | 32 µg/mL (≈ 81.7 µM) | > 64 µg/mL | 16 µg/mL (≈ 40.9 µM) | 16 µg/mL (≈ 40.9 µM) | – | – | – | – | – | – | – | > 64 µg/mL | 16 µg/mL (≈ 40.9 µM)
8 | Cc1nc(-c2ccc(-c3ccccc3)cc2)sc1-c1cnc(NC(=N)N)s1 | 16 µg/mL (≈ 40.9 µM) | 8 µg/mL (≈ 20.4 µM) | 8 µg/mL (≈ 20.4 µM) | – | 16 µg/mL (≈ 40.9 µM) | – | 32 µg/mL (≈ 81.7 µM) | 8 µg/mL (≈ 20.4 µM) | 8 µg/mL (≈ 20.4 µM) | 16 µg/mL (≈ 40.9 µM) | – | – | – | – | – | – | – | 8 µg/mL (≈ 20.4 µM) | 16 µg/mL (≈ 40.9 µM)
